Screens: PubChem BioAssay, several laboratories
Rows were chosen to be rich in hits. Some 1.8% of all compounds tested hit in one or more screens of this group.
NR2E3 ag-1 – inhibitors of NR2E3-RetCOR corepressor binding, primary screen, NR2E3 agonist project, biochemical, TR-FRET, GST-NR2E3, biotin-RetCOR | Photoreceptor-specific nuclear receptor (Homo sapiens), Q9Y5X4 | 1536-well | inhibition of corepressor binding, % at 4.78 µM | 0.12% of 320,000 active;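 active = percent inhibition above the cutoff of mean plus 3 SD of all tested compounds, set per screening campaign, cut at about 20% in these data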;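 also: 0% = DMSO wells and 100% = biotin wells as full block of FRET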
Target sequence (Q9Y5X4 whole entry, looked up): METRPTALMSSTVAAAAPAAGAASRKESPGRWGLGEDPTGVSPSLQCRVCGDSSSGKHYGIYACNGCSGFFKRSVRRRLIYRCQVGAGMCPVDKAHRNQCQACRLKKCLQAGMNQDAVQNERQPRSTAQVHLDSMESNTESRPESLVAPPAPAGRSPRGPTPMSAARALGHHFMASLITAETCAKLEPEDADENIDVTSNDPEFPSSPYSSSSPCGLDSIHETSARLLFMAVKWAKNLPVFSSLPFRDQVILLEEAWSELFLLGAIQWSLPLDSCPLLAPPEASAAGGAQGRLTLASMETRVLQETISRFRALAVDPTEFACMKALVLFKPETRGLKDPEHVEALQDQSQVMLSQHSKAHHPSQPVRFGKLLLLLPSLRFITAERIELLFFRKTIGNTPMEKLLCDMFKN
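System: GST-tagged NR2E3 plus biotinylated RetCOR corepressor; Amount: 1.35 nM GST-tagged NR2E3 final; Dosing: single nominal compound dose of 4.8 µM; Schedule: 5 h incubation at 4 °C; Technique: TR-FRET with europium anti-GST and streptavidin-D2, 340 nm excitation; Controls: biotin wells as high control, 0.6% DMSO wells as low control.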
Gli-Sufu block – Gli-Sufu pathway antagonists, primary screen, luciferase luminescence, Sufu-KO-LIGHT cells, uHTS | Sufu-KO-LIGHT fibroblasts, Gli luciferase reporter luminescence | 0.74% of 340,000 active | inhibition, % at 5 µM;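 active = inhibition above about 55%, limit read from the data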;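 also: 0% = DMSO-treated cells and 100% = wells with medium but no cells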
697 NFkB inh – inhibitors of PMA/ionomycin-induced NF-kB reporter, 697 cells, primary screen, B-cell NF-kB inhibitor project, cell-based, luminescence, uHTS. 697 B-cell NF-kB luciferase reporter, 16 h. inhibition, % at 4 µM. 0.33% of 330,000 active. AID 435022, 2010; in the data active = inhibition above about 35%
Jurkat NFkB inh – inhibitors of induced NF-kB luciferase reporter, primary screen, TCR NF-kB activation inhibitor project, cell-based, luminescence, uHTS. Jurkat, PMA/ionomycin-induced NF-kB luciferase reporter. inhibition, % at 4 µM. 0.53% of 330,000 active; in the data active = inhibition above about 50%
GalR3 antag – GalR3 antagonists in HEK293 cells, primary screen, cell-based, fluorescence readout | Galanin receptor type 3 (Homo sapiens), O60755 | AID 651719, 2012 | inhibition, % at 3 µM | 0.44% of 360,000 active | HEK293 GalR3-CNG cAMP membrane potential fluorescence; galR3 body fused to GalR1 C-terminus;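 active = inhibition above the screen-wide average plus 3 SD, cut at about 13% in these data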;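 also: forskolin and galanin both at EC90 stimulate the cells; cAMP rise reported by CNG channel membrane potential dye signal; 0% = forskolin plus galanin with DMSO and 100% = forskolin alone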
Target sequence (O60755 1-299 limits assumed): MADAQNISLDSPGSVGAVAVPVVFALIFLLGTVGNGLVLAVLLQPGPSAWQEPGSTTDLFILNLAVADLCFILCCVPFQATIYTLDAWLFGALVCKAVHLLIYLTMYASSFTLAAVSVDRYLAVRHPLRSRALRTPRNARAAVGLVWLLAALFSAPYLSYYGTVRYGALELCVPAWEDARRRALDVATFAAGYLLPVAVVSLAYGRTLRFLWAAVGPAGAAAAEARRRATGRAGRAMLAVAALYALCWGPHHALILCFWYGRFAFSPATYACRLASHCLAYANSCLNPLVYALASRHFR
NR2E3 ag-2 – NR2E3 agonists in two-hybrid cells, primary screen, cell-based, luminescence, CHO-S, Gal4-NCOR/VP16-NR2E3 | 0.35% of 360,000 active | luciferase | Photoreceptor-specific nuclear receptor (Homo sapiens), Q9Y5X4 | inhibition of corepressor binding, % at 3.98 µM;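 active = inhibition above the mean of all tested compounds plus 3 SD, cut at about 70% in these data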;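 also: 0% = DMSO with NR2E3 transfected cells and 100% = cells lacking NR2E3 construct; higher means lower luciferase signal from less NR2E3 corepressor binding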
GalR3 conf – GalR3 antagonist hit confirmation, cell-based, fluorescence, triplicate; shares compounds with GalR3 antag; inhibition, % at 3 µM; 59% of 1,600 active; HEK293 GalR3 CNG cAMP biosensor, membrane potential fluorescence; galR3 fused to GalR1 carboxy tail; challenged with forskolin and galanin at EC90;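 active = inhibition above the primary screen's cutoff, the mean inhibition of all screened compounds plus 3 SD, cut at about 13% in these data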;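 also: 0% = forskolin plus galanin and 100% = forskolin alone with DMSO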
HEK-CNG parental – nonspecific cAMP agonists in parental HEK-CNG cells, counter-screen for GalR3 antagonist project, cell-based, fluorescence, high throughput. 10% of 1,600 active. HEK293-CNG parental cells, cAMP membrane potential fluorescence; normalised: DMSO wells 0%, forskolin wells 100%. shares compounds with GalR3 antag. AID 652268, 2013. activation, % at 3 µM; in the data active = activation above about 1.3%
The depositor's hits bear a star; x = not tested or not shown.

SMILES | NR2E3 ag-1 | Gli-Sufu block | 697 NFkB inh | Jurkat NFkB inh | GalR3 antag | NR2E3 ag-2 | GalR3 conf | HEK-CNG parental
COc1cccc(Cn2c(NCc3ccccn3)nc3c2c(=O)n(C)c(=O)n3C)c1 | x | x | x | x | 14* | x | 10 | 0
O=C(c1ccc(S(=O)(=O)c2ccc(F)cc2)c([N+](=O)[O-])c1)N1CCCCCC1 | 3 | 48 | -6 | 20 | 44* | -12 | 49* | -1
N#Cc1ccccc1S(=O)(=O)NC(=O)[C@H]1O[C@@H](n2cnc3c(N)ncnc32)[C@H](O)[C@@H]1O | x | x | x | x | 21* | 5 | 45* | 1.4*
Cc1c(NC(=O)c2ccc(N3CCCC3)c([N+](=O)[O-])c2)cccc1-c1nc2ccccc2s1 | 0 | -1 | 16 | -3 | -7 | -39 | x | x
Cn1nccc1C(=O)Nn1cnnc1 | -2 | -7 | 26 | 24 | x | -38 | 6 | 0
COc1ccccc1OCC(=O)NCCC1=CCCCC1 | 3 | -25 | -25 | -16 | x | 0 | 3 | 0
O=Cc1cn(CC(=O)N2CCCCCC2)c2ccccc12 | 4 | -6 | 28 | 1 | 19* | -4 | 6 | 0
OCc1c(Cl)nc2ccccn12 | 4 | 5 | 15 | 9 | 14* | -8 | 12 | 0
CCOC(=O)CNC(=O)CNC(=O)c1ccc(OCC(C)C)cc1 | -1 | 0 | 19 | 9 | 86* | -9 | 6 | 0
CCOC(=O)CC(N)c1ccc(OC)cc1 (stereo not drawn) | 0 | -1 | 6 | -8 | 14* | 14 | 13* | 0
O=c1[nH]c(/C=C/c2ccccc2Cl)nc2ccccc12 | 3 | -90 | -174 | -63 | -11 | -80 | x | x
O=C(O)c1ccccc1C(=O)c1ccc(F)c(F)c1 | x | 5 | x | x | 17* | -9 | 2 | 0
COc1ccc(CCNC(=O)c2csc3c2CCCC3)cc1OC | 6 | 0 | -19 | 1 | 13* | -3 | 3 | 0
CC1=NC2=CC=CC3=NC(C(Cl)(Cl)Cl)=NC(=N1)N23 | x | x | x | x | -10 | x | x | x
CCOc1ccccc1OCC(=O)N/N=C(\C)Cc1ccc(OC)cc1 | 3 | 37 | 13 | -2 | 22* | 13 | -2 | 1
COc1ccc([C@@H]2CC(=O)[C@@H]3CN(S(=O)(=O)c4ccc(Cl)cc4)[C@H](c4ccc(C)cc4)C[C@@H]3N2S(=O)(=O)c2ccccc2)cc1 | x | x | x | x | 2 | 3 | x | x
COc1cccc(-c2c(C(=O)N/N=C/c3sccc3C)nnn2-c2nonc2N)c1 | -3 | -31 | 11 | 4 | x | 2 | 12 | -1
COc1ccccc1CNS(=O)(=O)c1ccc(F)cc1Br | x | x | x | x | -6 | x | x | x
CC(NC(=O)c1ccco1)C(=O)N1CCCCC1 (stereo not drawn) | 2 | 0 | -6 | -6 | -2 | -15 | x | x
Cc1cc(N2C(=O)C(O)=C(C(=O)c3ccc(C)o3)C2c2cccc(Cl)c2)no1 (stereo not drawn) | x | x | x | x | 0 | -3 | x | x
O=C(COC(=O)CCc1c[nH]c2ccccc12)Nc1ccccc1C(F)(F)F | -2 | -2 | 7 | 0 | 2 | -5 | x | x
CN1CCN(c2ncnc3c2[nH]c2ccc(F)cc23)CC1 | -5 | -4 | 27 | 33 | -5 | -2 | x | x
COc1ccc(/C=C/C2=NNC(=O)CC2)cc1 | -4 | -24 | -42 | -36 | 15* | -59 | 9 | 0
CCCCOC(=O)C1=C(C)NC(=O)NC1c1cccc([N+](=O)[O-])c1 (stereo not drawn) | 4 | 46 | -49 | -16 | -6 | 2 | x | x
CCOc1ccc(Cl)cc1S(=O)(=O)n1cnc2ccccc21 | 6 | 4 | -44 | 47 | -5 | 16 | x | x
SMILES | NR2E3 ag-1 | Gli-Sufu block | 697 NFkB inh | Jurkat NFkB inh | GalR3 antag | NR2E3 ag-2 | GalR3 conf | HEK-CNG parental
COc1ccc(OC)c(NC(=O)C2CCCN(S(=O)(=O)c3c(C)noc3C)C2)c1 (stereo not drawn) | 2 | 3 | -18 | -3 | -1 | -8 | x | x
CCn1c(=O)[nH]c(=O)c2c(N)c(C(=O)c3ccccc3OC)sc21 | -5 | 0 | 21 | 0 | 15* | 18 | -1 | 1
C=C(c1ccccc1O)n1ccnc1 | 3 | -27 | -36 | -12 | -8 | -10 | x | x
COc1ccc2nc(-c3ccc(CN4CCC5(CC4)CNc4ccccc45)cc3)c(-c3ccccc3)nc2c1 | x | x | x | x | -5 | x | x | x
CC(C)COc1cccc(C(=O)Nc2ccc(S(=O)(=O)N3CCOCC3)cc2)c1 | -1 | 5 | -38 | -14 | -12 | 25 | x | x
CCn1c2c(n(C(C)=O)c1=O)C=C(C(=O)N1CCCC1)C(C)C(c1ccccc1)=C2 (stereo not drawn) | x | x | x | x | -2 | x | x | x
Cc1c(C(=O)NN)sc(-c2ccccc2)c1C#N | 1 | -3 | 16 | -5 | 16* | 0 | 1 | 0
N/C(=N\NS(=O)(=O)c1ccc(Cl)cc1)c1ccccn1 | -2 | 1 | 16 | 0 | 14* | 2 | 0 | 0
Cc1ccc(S(=O)(=O)Nc2c3ccccc3nc(=O)n2-c2ccccc2)cc1 | 5 | 12 | -61 | -38 | -6 | 7 | x | x
CN(C)S(=O)(=O)c1ccc(Cl)c(C(=O)NCCNC(=O)c2cc(S(=O)(=O)N(C)C)ccc2Cl)c1 | 1 | 34 | -5 | -1 | 13* | 4 | 8 | 0
